Measurements taken from the EternaBench riboswitch data.

Test system: MS2 coat protein
Test: apparent Kd, MS2 coat protein; higher = weaker binding; RNA-MaP array; FMN 200 µM where present
Method in brief: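 Two titrations, one without ligand and one with constant ligand, were run with SNAP-549-labelled MS2 coat protein from 0.7 or 1.5 nM, doubling to 3 µM. The targets were designs transcribed by stalled E. coli RNA polymerase on Illumina sequencing-chip clusters, in 100 mM Tris-HCl pH 7.5, 80 mM KCl, 4 mM MgCl2, BSA, DTT, yeast tRNA and Tween-20. The apparent Kd is the median of filtered per-cluster binding-curve fits, with green signal normalised to red-channel RNA signal and control-cluster median Fmax.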

[1] = designed as: ON switch for flavin mononucleotide, no ligand
[2] = ligand present: flavin mononucleotide, designed as: ON switch for flavin mononucleotide
[3] = designed as: OFF switch for flavin mononucleotide, no ligand
[4] = ligand present: flavin mononucleotide, designed as: OFF switch for flavin mononucleotide

| Sequence | apparent Kd [1] | apparent Kd [2] | apparent Kd [3] | apparent Kd [4] |
| --- | --- | --- | --- | --- |
| AUGGACGUCGUAGGAUAUGUAGGAUUCUCGUACAUGAGGAUCACCCAUGUUGACGUCAAGGUCGGACAGAAGGGCGGUGUCUAU | 584 nM | 65.4 nM |  |  |
| AAAAUGUGAGGAUAUCAGGUGUGCUAGCGUACUGGUACAUCUGAGAAGGCACAUGAGGAUCACCCAUGUUUCUU |  |  | 21.5 nM | 79.7 nM |
| GAAUAGGCAGGAUAUACAUGAGGAUCACCCAUGUGCCUGCGAAAGGUACGUUCGAAAGGUAGAAGGGCCUAAAC |  |  | 12.1 nM | 17.1 nM |
| CGCAAGUCAGGAUAUUCGACUGGUAAAUCUGUGGAUCAGUAGGAGAAGGGACAUGAGGAUCACCCAUGUUUGUA |  |  | 29.5 nM | 35.9 nM |
| ACCGAAUGAACAUGAGGAUCACCCAUGUACAGGAAACUGAAUGAGGAUAUCCAUAGCAAAGCUAUGGAGAAGGCAUGGGUCGGU | 363 nM | 110 nM |  |  |
| UCACGGGAUUGAGGAUAUAUAUUAAUUUUUUUUAUAGAAGGCAAAUUGUUAGAUUAUUCACUAUACAUGAGGAUCACCCAUGUU |  |  | 29.3 nM | 26.6 nM |
| GGGUACAUGGGAGGAUAUCCUCAAGAGACAUGAGGAUCACCCAUGUAUUAUAAGCCGAAAGGCAUGGAGAAGGCCCAUGUACCG | 62 nM | 19.1 nM |  |  |
| UGGUACUAGGGAGGAUAUGGGAAGAAACAUGAGGAUCACCCAUGUUUAAGAAUGCCGAGAGGCAACUAGAAGGCCCUAGUACCU | 9.75 nM | 4.99 nM |  |  |
| AGCUACGUUUCGUAGCAGUGUCAUCGAGAAGGCUCAUUAACAUGAGGAUCACCCAUGUAUUCAUGGGAGGAUAUCGAUGAUACA | 131 nM | 9.22 nM |  |  |
| UGUCGGAGCAGAGGAUAUUACAUGAGGAUCACCCAUGUAUGAACCAAUAGCUGGAAACAGCAAUGUUAGAAGGCUGCUCCGACA |  |  | 5.23 nM | 6.86 nM |
| AUUUAUGGCCAGAAGGACAUGAGGAUCACCCAUGUAGGAUAUGGACGAUUUUGCUCGACGGUUUGUUAAGGAAGCACCGGUGGU | 12.4 nM | 6.52 nM |  |  |
| AGGGAGUAAGGAUAUGCUGCUCGUCACUUGCGUGAUGAGUAGCAGAAGGUACAUGAGGAUCACCCAUGUAAAGA |  |  | 30 nM | 22.9 nM |
| GUAUCUUACCAAGGAUAUUUAAGAUUAGUGUAGACAUGAGGAUCACCCAUGUGGCCUUAGUCACGGGAGAAGGUGGUUUGAUAC | 312 nM | 70.9 nM |  |  |
| GGAUGAUUAAUAGGAUAUUAUUUGUAAAUUGGUUAAGAAGGAUUAAUGAUUUAAACGACCUGUUACAUGAGGAUCACCCAUGUU | 45.1 nM | 35.2 nM |  |  |
| GGGAACAUCGGAGGAUAUCAUGUAAAUACAUGAGGAUCACCCAUGUCGAUGGAGACAUCGGAGAUUGAGAAGGCCGAUGUACCG | 173 nM | 9.66 nM |  |  |
| AUUUAAUUUAAUAAGAUCACAUGAGGAUCACCCAUGUUAUAAUAGGAUAUCAGCUCGUGUAGAGCUGAGAAGGAUUAUAACAUG |  |  | 66.3 nM | 35.1 nM |
| GCUAUCGAUGUAGGAUAUGCUAGAGAAACUCUGGCAGAAGGACAUGAGGAUCACCCAUGUCAAUGGAUGGAGAGAAGAGAUGGC |  |  | 24.1 nM | 58 nM |
| GGCACUAUCACAGGAUAUGCUUUCCUUUGGGAAGCAGAAGGGUGUAACAUGAGGAUCACCCAUGUGGUGCCAGGGCGUGAGCCC | 114 nM | 10.9 nM |  |  |
| AACACGAGAGGUGUUGUCUAAUCACAUGAGGAUCACCCAUGUAAGGAUAUCGCGGCUAUCGGCAUCGAGAAGGUACAGGGUGCA |  |  | 165 nM | 58.9 nM |
| CAGUACUGAGGAUAUACAUGAGGAUCACCCAUGUGAAAAAGCUACGAAAGUAGCAAAUGUAGAAGGCAGUACUG |  |  | 34.3 nM | 254 nM |
| GAAUGGGUAGAAGGACAUGAGGAUCACCCAUGUAGUGUGACUAAGGAUAUUAGAGAAGAUUGACGUAAGAAGGUAGAUGUGAGG |  |  | 134 nM | 117 nM |

| Sequence | apparent Kd [1] | apparent Kd [2] | apparent Kd [3] | apparent Kd [4] |
| --- | --- | --- | --- | --- |
| CGUAGGAUCCAGAAGGCAUGAAACAUGAGGAUCACCCAUGUAAAAGACAUGAGGAUAUGGAUCCUACGAAAAGUGCGAAAGCAC | 3.69 nM | 3.4 nM |  |  |
| AGGUAUCCUGAGAAAUUUCUCCACAUGAGGAUCACCCAUGUAGAGGAUAUCGACGCUGUGCGGUUCGAGAAGGCUACACUAAAA |  |  |  | 15.3 nM |
| GGAUAGUGUCGUUAUCCGUAGCGAACAUGAGGAUCACCCAUGUAGGAUAUGUUACUAAACUAGUAACAGAAGGGCGUGAGUCUU |  |  | 94.2 nM | 108 nM |
| CUCAUGUGAGGAUAUCAGUAGUAAAAAAAAAAAAUUACUACUGAGAAGGCACAUGAGGAUCACCCAUGUGACUU |  |  | 34.8 nM | 30.6 nM |
| GUGGCCCAGGCACAGGAUAUGUUUCUCGUAACAUGAGGAUCACCCAUGUGCCUAUGAGAUUUAAUGCAGAAGGGUGCACGCCACG | 135 nM | 18.4 nM |  |  |
| UGUCGGAGCAGAGGAUAUUACAUGAGGAUCACCCAUGUAUGAACCAAUAGCUGGAAACAGCAAUGUAAGAAGGCCGCUCCGACA |  |  | 5.82 nM | 28.5 nM |
| GUUAUGUGAGGAUAUAUGUAGGAAACUACAUUAAGGGUAUCACAUGAGGAUCACCCAUGUAGAAGGCGCGUAGC |  |  | 298 nM | 349 nM |
| GUGCAGGUAGGAUAUACGUGAGAGCCUUGUGGGCGUCUGGUACAUGAGGAUCACCCAUGUAGAAGGACCGGGCU |  |  | 21.3 nM | 77.5 nM |
| AUGGAUAUCACAGGAUAUGCUAUGGAUACCAUAGCAGAAGGGUGAUCCAUCCUAUGUGAGCACAUGAGGAUCACCCAUGUGUCC | 123 nM | 23.1 nM |  |  |
| CUGUGUUGCGGGCAGGAUAUGUAUUGGAGUACAUGAGGAUCACCCAUGUGCGGGUGUUUCACCCGACAGAAGGGCCAAUCGCGAC | 128 nM | 24.5 nM |  |  |
| CUGUAGAGUUAGGAUAUCGGCGCGUGAGAAGUUUGAGAAGGGACCACAUGAGGAUCACCCAUGUGUCUUCACCU |  |  | 14.7 nM | 15.7 nM |
| UAGAUGGCUCAGGAUAUUUGCCAACUAACUCGCGAAGAAGGGAGCACAUGAGGAUCACCCAUGUGAUCGAACGG |  |  | 18.8 nM | 45.6 nM |
| UCAUAUUUACAAGGAUAUCAAUUAAUUAAACAUCCUACAUGAGGAUCACCCAUGUUAAAAUAUUAUGAGAAGGUGUAUUGUCGG | 32.7 nM | 40.3 nM |  |  |
| UGGUACAUGGGAGGAUAUCAUGAACUUACAUGAGGAUCACCCAUGUCGAUGGAGACAUCGGAGAUUGAGAAGGCCCAUGUACCU | 77.6 nM | 22.4 nM |  |  |
| GGACGUCGCAUUAACAUGAGGAUCACCCAUGUCAAAGGACAUGAGGAUAUGGAUCCUAAUUGGAUCCAGAAGGCAUGGACGUCC | 485 nM | 35.8 nM |  |  |
| UGCGAACAGGCUAACAUGAGGAUCACCCAUGUGGACUCAUGGUAGGAUAUCGGGAAGGAGGAAACCGAGAAGGGCCGGUGAGCG | 197 nM | 65 nM |  |  |
| AGCGAACAGGCUAACAUGAGGAUCACCCAUGUGGACUCAUGGUAGGAUAUCGGGAAGGAGGAAACCGAGAAGGGCCGGUGAGCC | 440 nM | 229 nM |  |  |
| CUGGUGUCAGGAUAUGCAUAGCAGUGACCGGAACCCGGUCAGCAGAAGGGACAUGAGGAUCACCCAUGUUAAUA |  |  | 24.2 nM | 57.7 nM |
| GUAGCUACUUUUAUACAUGAGGAUCACCCAUGUUACUUGGGUAAGGAUAUUGAUGUUAUGAUUAUCAAGAAGGUACUAUGCUAC | 136 nM | 30 nM |  |  |
| AAAUUUAACGAAGGAUAUGCUGACAUGAGGAUCACCCAUGUGUGCUUUGUGUUGCUGAAAUGGGAGCAGAAGGUCGUAUACAUA |  |  |  | 128 nM |
| CGCUAAUAAAUAGUAAUAAUUGUACAGGAUAUGUUACAUGAGGAUCACCCAUGUAUUGGGUUUAAACAGAAGGGUAUAUUAGCG |  |  | 261 nM | 126 nM |
